Measurements from ChEMBL document CHEMBL1926651, “Design, synthesis, antiviral and cytostatic evaluation of novel isoxazolidine nucleotide analogues with a 1,2,3-triazole linker” (Eur J Med Chem, 2012).
The source made the active and inactive calls. The calls are words filed in the database; no cut-off is given here.

How the values were obtained:
[1] = tested on: Human alphaherpesvirus 1; assay: Antiviral activity against Herpes simplex virus 1 KOS infected in human HEL cells assessed as inhibition of viral plaque formation at 250 uM; format: functional, organism-based
Summary of the method: (§1)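 Confluent host cell monolayers were inoculated with 100 CCID50 of virus in the presence of test compound at serial dilutions (250, 50, 10, … μM). Viral cytopathicity was scored once it reached completion in untreated virus-infected controls.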

[2] = tested on: Human alphaherpesvirus 2; assay: Antiviral activity against Herpes simplex virus 2 G infected in human HEL cells assessed as inhibition of viral plaque formation at 250 uM; format: functional, organism-based; details: strain G
[3] = tested on: Human alphaherpesvirus 1; assay: Antiviral activity against thymidine kinase-deficient acv-resistant Herpes simplex virus 1 KOS infected in human HEL cells assessed as inhibition of viral plaque formation at 250 uM; format: functional, organism-based
[4] = tested on: Vaccinia virus; assay: Antiviral activity against Vaccinia virus infected in human HEL cells assessed as inhibition of viral plaque formation at 250 uM; format: functional, organism-based; details: Orthopoxvirus vaccinia; summary of the method: as §1
[5] = tested on: Vesicular stomatitis virus; assay: Antiviral activity against Vesicular stomatitis virus infected in human HEL cells assessed as inhibition of viral plaque formation at 250 uM; format: functional, organism-based; summary of the method: as §1
[6] = tested on: Human betaherpesvirus 5; assay: Antiviral activity against Human cytomegalovirus AD169 infected in human HEL cells assessed as inhibition of viral plaque formation at 250 uM; format: functional, organism-based
[7] = tested on: Human betaherpesvirus 5; assay: Antiviral activity against Human cytomegalovirus Davis infected in human HEL cells assessed as inhibition of viral plaque formation at 250 uM; format: functional, organism-based
[8] = tested on: Human alphaherpesvirus 3; assay: Antiviral activity against thymidine kinase-positive Varicella Zoster virus Oka infected in human HEL cells assessed as inhibition of viral plaque formation at 250 uM; format: functional, cell-based; details: strain Oka vaccine
[9] = tested on: Human alphaherpesvirus 3; assay: Antiviral activity against thymidine kinase-deficient Varicella Zoster virus 07/1 infected in human HEL cells assessed as inhibition of viral plaque formation at 250 uM; format: functional, organism-based
[10] = tested on: Human respirovirus 3; assay: Antiviral activity against Parainfluenza-3 virus infected in african green monkey Vero cells assessed as inhibition of viral plaque formation at 250 uM; format: functional, organism-based; summary of the method: as §1
[11] = tested on: Mammalian orthoreovirus 1; assay: Antiviral activity against Reovirus-1 infected in african green monkey Vero cells assessed as inhibition of viral plaque formation at 250 uM; format: functional, organism-based; summary of the method: as §1
[12] = tested on: Sindbis virus; assay: Antiviral activity against Sindbis virus infected in african green monkey Vero cells assessed as inhibition of viral plaque formation at 250 uM; format: functional, organism-based; summary of the method: as §1
[13] = tested on: Coxsackievirus B4; assay: Antiviral activity against Coxsackievirus B4 infected in african green monkey Vero cells assessed as inhibition of viral plaque formation at 250 uM; format: functional, organism-based; summary of the method: as §1
[14] = tested on: Punta Toro virus; assay: Antiviral activity against Punta Toro virus infected in african green monkey Vero cells assessed as inhibition of viral plaque formation at 250 uM; format: functional, organism-based
[15] = tested on: Vesicular stomatitis virus; assay: Antiviral activity against Vesicular stomatitis virus infected in human Hela cells assessed as inhibition of viral plaque formation at 250 uM; format: functional, organism-based
[16] = tested on: Coxsackievirus B4; assay: Antiviral activity against Coxsackievirus B4 infected in human HeLa cells assessed as inhibition of viral plaque formation at 250 uM; format: functional, organism-based; summary of the method: as §1
[17] = tested on: Respiratory syncytial virus; assay: Antiviral activity against Respiratory syncytial virus infected in human HeLa cells assessed as inhibition of viral plaque formation at 250 uM; format: functional, organism-based; summary of the method: as §1
[18] = tested on: Felid alphaherpesvirus 1; assay: Antiviral activity against Felid herpesvirus 1 infected in CrFK cells assessed as inhibition of viral plaque formation at 250 uM; format: functional, organism-based; summary of the method: as §1
[19] = tested on: Feline coronavirus; assay: Antiviral activity against Feline coronavirus infected in CrFK cells assessed as inhibition of viral plaque formation at 250 uM; format: functional, organism-based; summary of the method: as §1
[20] = tested on: Human immunodeficiency virus 2; assay: Antiviral activity against Human immunodeficiency virus 2 infected in human CEM cells assessed as inhibition of virus-induced giant cell formation after 4 days by microscopic analysis; format: functional, organism-based; details: CCRF-CEM
Summary of the method: (§2)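 CEM cells at about 3 × 10⁵ cells/cm³ were infected with 100 CCID50/mL of HIV-1(IIIB) or HIV-2(ROD), then seeded into wells holding test compound dilutions. After 4 days at 37 °C, virus-induced giant cell formation was scored microscopically.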

[21] = tested on: Human immunodeficiency virus 1; assay: Antiviral activity against Human immunodeficiency virus 1 infected in human CEM cells assessed as inhibition of virus-induced giant cell formation after 4 days by microscopic analysis; format: functional, organism-based; details: CCRF-CEM; summary of the method: as §2
[22] = tested on: HEL; assay: Cytotoxicity against human HEL cells assessed as change in cell morphology up to 100 uM; format: cell-based
Summary of the method: (§3)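 Uninfected host-cell cultures were examined under the microscope. MCC was taken as the lowest compound concentration producing a detectable alteration of normal cell morphology, assessed at concentrations up to 100 μM.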

[23] = tested on: HeLa; assay: Cytotoxicity against human HeLa cells assessed as change in cell morphology up to 100 uM; format: cell-based; summary of the method: as §3
[24] = tested on: Vero; assay: Cytotoxicity against african green monkey Vero cells assessed as change in cell morphology up to 100 uM; format: cell-based; details: chlorocebus sabaeus; summary of the method: as §3
[25] = tested on: MDCK; assay: Cytotoxicity against MDCK cells assessed as change in cell morphology up to 100 uM; format: cell-based, Canis lupus familiaris; details: dog; summary of the method: as §3
[26] = Cytotoxicity against CRFK cells assessed as change in cell morphology up to 100 uM; format: cell-based, Felis catus; details: cat; summary of the method: as §3
[27] = tested on: HEL; assay: Cytotoxicity against human HEL cells 3 days by coulter counting; format: functional; details: 72 h
Summary of the method: (§4)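 Cells were suspended at 300,000–500,000 cells/mL and added 1:1 to compound dilutions. Incubation was at 37 °C, 2 days for L1210 and 3 days for CEM, HeLa and HEL. Cells were counted with a Coulter counter. CC50 is the concentration inhibiting cell proliferation by 50%.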

[28] = tested on: HeLa; assay: Cytotoxicity against human HeLa cells 3 days by coulter counting; format: functional; details: 72 h; summary of the method: as §4
[29] = tested on: CCRF-CEM; assay: Cytotoxicity against human CEM cells 3 days by coulter counting; format: functional; details: 72 h; summary of the method: as §4
[30] = tested on: L1210; assay: Cytotoxicity against mouse L1210 cells 2 days by coulter counting; format: functional; details: L1210, 48 h; summary of the method: as §4

## CCOP(=O)(OCC)[C@@H]1C[C@H](n2cc(-c3ccc(F)cc3F)nn2)ON1C (relative stereo)
[1]
  Activity: inactive
[2]
  Activity: inactive
[3]
  Activity: inactive
[4]
  Activity: inactive
[5]
  Activity: inactive
[6]
  Activity: inactive
[7]
  Activity: inactive
[8]
  Activity: inactive
[9]
  Activity: inactive
[10]
  Activity: inactive
[11]
  Activity: inactive
[12]
  Activity: inactive
[13]
  Activity: inactive
[14]
  Activity: inactive
[15]
  Activity: inactive
[16]
  Activity: inactive
[17]
  Activity: inactive
[18]
  Activity: inactive
[19]
  Activity: inactive
[20]
  Activity: inactive
[21]
  Activity: inactive
[22]
  Activity: Non-toxic
[23]
  Activity: Non-toxic
[24]
  Activity: Non-toxic
[25]
  Activity: Non-toxic
[26]
  Activity: Non-toxic
[27]
  CC50: 42 µM
[28]
  CC50: 135 µM
[29]
  CC50: ≥ 250 µM
[30]
  CC50: 124 µM

## CCOP(=O)(OCC)[C@@H]1C[C@H](n2cc(-c3cccc(F)c3)nn2)ON1C (relative stereo)
[1]
  Activity: inactive
[2]
  Activity: inactive
[3]
  Activity: inactive
[4]
  Activity: inactive
[5]
  Activity: inactive
[6]
  Activity: inactive
[7]
  Activity: inactive
[8]
  Activity: inactive
[9]
  Activity: inactive
[10]
  Activity: inactive
[11]
  Activity: inactive
[12]
  Activity: inactive
[13]
  Activity: inactive
[14]
  Activity: inactive
[15]
  Activity: inactive
[16]
  Activity: inactive
[17]
  Activity: inactive
[18]
  Activity: inactive
[19]
  Activity: inactive
[20]
  Activity: inactive
[21]
  Activity: inactive
[22]
  Activity: Non-toxic
[23]
  Activity: Non-toxic
[24]
  Activity: Non-toxic
[25]
  Activity: Non-toxic
[26]
  Activity: Non-toxic
[27]
  CC50: 43 µM
[28]
  CC50: 212 µM
[29]
  CC50: > 250 µM
[30]
  CC50: 104 µM

## CCOP(=O)(OCC)[C@@H]1C[C@H](n2cc(-c3ccccc3F)nn2)ON1C (relative stereo)
[1]
  Activity: inactive
[2]
  Activity: inactive
[3]
  Activity: inactive
[4]
  Activity: inactive
[5]
  Activity: inactive
[6]
  Activity: inactive
[7]
  Activity: inactive
[8]
  Activity: inactive
[9]
  Activity: inactive
[10]
  Activity: inactive
[11]
  Activity: inactive
[12]
  Activity: inactive
[13]
  Activity: inactive
[14]
  Activity: inactive
[15]
  Activity: inactive
[16]
  Activity: inactive
[17]
  Activity: inactive
[18]
  Activity: inactive
[19]
  Activity: inactive
[20]
  Activity: inactive
[21]
  Activity: inactive
[22]
  Activity: Non-toxic
[23]
  Activity: Non-toxic
[24]
  Activity: Non-toxic
[25]
  Activity: Non-toxic
[26]
  Activity: Non-toxic
[27]
  CC50: 41 µM
[28]
  CC50: 247 µM
[29]
  CC50: > 250 µM
[30]
  CC50: 122 µM

## CCOP(=O)(OCC)[C@@H]1C[C@@H](n2cc(-c3cccc(F)c3)nn2)ON1C (racemic)
[1]
  Activity: inactive
[2]
  Activity: inactive
[3]
  Activity: inactive
[4]
  Activity: inactive
[5]
  Activity: inactive
[6]
  Activity: inactive
[7]
  Activity: inactive
[8]
  Activity: inactive
[9]
  Activity: inactive
[10]
  Activity: inactive
[11]
  Activity: inactive
[12]
  Activity: inactive
[13]
  Activity: inactive
[14]
  Activity: inactive
[15]
  Activity: inactive
[16]
  Activity: inactive
[17]
  Activity: inactive
[18]
  Activity: inactive
[19]
  Activity: inactive
[20]
  Activity: inactive
[21]
  Activity: inactive
[22]
  Activity: Non-toxic
[23]
  Activity: Non-toxic
[24]
  Activity: Non-toxic
[25]
  Activity: Non-toxic
[26]
  Activity: Non-toxic
[27]
  CC50: 40 µM
[28]
  CC50: ≥ 250 µM
[29]
  CC50: > 250 µM
[30]
  CC50: ≥ 250 µM

## CCOP(=O)(OCC)[C@@H]1C[C@H](n2cc(-c3ccccc3)nn2)ON1C (relative stereo)
[1]
  Activity: inactive
[2]
  Activity: inactive
[3]
  Activity: inactive
[4]
  Activity: inactive
[5]
  Activity: inactive
[6]
  Activity: inactive
[7]
  Activity: inactive
[8]
  Activity: inactive
[9]
  Activity: inactive
[10]
  Activity: inactive
[11]
  Activity: inactive
[12]
  Activity: inactive
[13]
  Activity: inactive
[14]
  Activity: inactive
[15]
  Activity: inactive
[16]
  Activity: inactive
[17]
  Activity: inactive
[18]
  Activity: inactive
[19]
  Activity: inactive
[20]
  Activity: inactive
[21]
  Activity: inactive
[22]
  Activity: Non-toxic
[23]
  Activity: Non-toxic
[24]
  Activity: Non-toxic
[25]
  Activity: Non-toxic
[26]
  Activity: Non-toxic
[27]
  CC50: 54 µM
[28]
  CC50: > 250 µM
[29]
  CC50: > 250 µM
[30]
  CC50: 172 µM
